MrgX1 antag: antagonists of human MrgX1 receptor; B-score at 10 µM; AID 588676; MRGX1-HEK293 calcium flux, Fluo-4, BAM8-22 antagonism; stronger effect = lower value; Q96LB2; 310,000 compounds, 1.3% hits;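 active = calcium-response B-score plate-corrected more than 3 library SD below zero, starting fluorescence within 5 deviations, no agonist response on first addition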;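 note: peak minus trough fluorescence over baseline after final BAM8-22 challenge near maximal dose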
Target sequence (Q96LB2 whole entry, looked up): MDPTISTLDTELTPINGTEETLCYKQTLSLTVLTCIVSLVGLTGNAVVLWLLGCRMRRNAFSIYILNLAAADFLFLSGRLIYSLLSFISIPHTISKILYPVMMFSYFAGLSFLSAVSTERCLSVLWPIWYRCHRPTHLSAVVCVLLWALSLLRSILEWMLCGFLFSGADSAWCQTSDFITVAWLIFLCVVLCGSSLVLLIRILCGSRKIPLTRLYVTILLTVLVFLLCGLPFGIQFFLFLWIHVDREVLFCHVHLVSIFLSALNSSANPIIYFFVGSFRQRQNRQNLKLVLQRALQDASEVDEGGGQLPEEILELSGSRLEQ
MrgX1 PAM: human MrgX1 positive allosteric modulation, primary screen | MrgX1-HEK293, Fluo-4 calcium flux, FDSS; stronger effect = higher value | B-score at 10 µM | 310,000 compounds, 0.63% hits;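 active = plate-corrected calcium response at least 3 library SD above typical, normal starting fluorescence, not activating the receptor alone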;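 note: compound read alongside a low EC10 to EC30 dose of BAM8-22 agonist; peak minus trough fluorescence over baseline measured at the second addition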
MrgX1 ag: human MrgX1 receptor agonism, primary screen. B-score at 10 µM. MrgX1-HEK293 cells, Fluo-4 calcium fluorescence, agonist mode; stronger effect = higher value. 310,000 compounds, 0.44% hits. Q96LB2. AID 588627;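 active = calcium response B-score plate-corrected fluorescence ratio at least 3 library SD, with starting fluorescence B-score inside 5 SD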
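Assay system: stable human MrgX1 HEK293 cell line. Quantity: 15,000 cells per well. Schedule: cells plated overnight, dye loaded 0.5 h 37 °C, 0.5 h room temperature. Detection: Fluo-4 NW calcium-flux fluorescence, kinetic read. Read-out basis: peak-minus-minimum fluorescence over baseline, converted to B scores. Control set: positive and negative control wells on each plate.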
RGS4 pot: potentiators or activators of RGS4 | HEK293 M3R/inducible RGS4, carbachol calcium flux Fluo4; stronger effect = lower value | 310,000 compounds, 0.92% hits | B-score at 10 µM;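 active = B-score of the integrated calcium signal more than 4 SD below the library mean, with starting fluorescence not abnormally high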;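 note: negative B-score means reduced calcium response which marks RGS4 activation or potentiation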
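Detection: kinetic calcium fluorescence imaging with Fluo4-AM dye, 2 µM / Material: HEK293 cells with stable M3R and inducible RGS4 / Schedule: recording 10 s baseline at 1 Hz, 100 s post-agonist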
RGS4 block: human RGS4 inhibition; P49798; HEK293 M3R/RGS4 inducible, Fluo-4 calcium flux; stronger effect = higher value; triggered by carbachol at its EC20; B-score at 10 µM; 310,000 compounds, 0.45% hits;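 active = B-score, a plate-corrected calcium signal, over three deviations above library mean, with baseline fluorescence within five deviations of library mean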;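 note: RGS4 expression induced by doxycycline in cells with stable M3 receptor; B-score is computed from the integrated fluorescence ratio over baseline after carbachol; higher B-score means a larger calcium signal and so more RGS4 inhibition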
Target sequence (P49798 whole entry, looked up): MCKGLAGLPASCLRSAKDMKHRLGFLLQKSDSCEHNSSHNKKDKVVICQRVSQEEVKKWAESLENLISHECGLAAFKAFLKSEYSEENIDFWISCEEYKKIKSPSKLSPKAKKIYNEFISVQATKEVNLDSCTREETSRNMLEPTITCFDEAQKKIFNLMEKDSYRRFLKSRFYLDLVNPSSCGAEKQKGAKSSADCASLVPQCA
MrgX1 ant reconf: reconfirmed antagonist of human MrgX1 receptor signaling; 2,300 compounds, 19% hits; shares compounds with MrgX1 antag; remaining BAM8-22 calcium response % of control (stronger effect = lower value), % at 10 µM; AID 602420; MrgX1-HEK293, BAM8-22 calcium flux, Fluo-4; stronger effect = lower value;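 active = remaining agonist calcium response no higher than 100% minus 3 SD of agonist-only control wells, with starting fluorescence near control levels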;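 note: agonist BAM8-22 given at a near maximal EC90 to ECmax level; peak minus minimum fluorescence divided by baseline after agonist addition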
HEK293 Ca flux: activity in parental HEK293 cells lacking MrgX1; shares compounds with MrgX1 antag; Fluo-4 calcium fluorescence, FDSS; fluorescence ratio F(max-min)/F0 at 10 µM; 4,000 compounds, 2% hits;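 active = duplicate-averaged calcium fluorescence ratio at least three times the standard deviation of buffer wells, a nonspecific response in parental cells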
HEK293 Ca counter: counter-screen for MrgX1 allosteric activators: effect in parental HEK293 cells | shares compounds with MrgX1 antag | parental HEK293 calcium flux, Fluo-4 fluorescence ratio; stronger effect = higher value | fluorescence ratio F(max-min)/F0 at 10 µM | 4,000 compounds, 0.4% hits;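 active = calcium fluorescence ratio, averaged over duplicates, at least 3 SD of the buffer-well ratio, meaning a nonspecific response in receptor-free cells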;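 note: untransfected parental HEK293 lacking MrgX1 used as counterscreen for MrgX1 allosteric activators; fluorescence change taken during the second addition on a kinetic imager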
HEK293 Ca cntr2: MrgX1 activator counter-screen hit in parental HEK293 cells | shares compounds with MrgX1 antag | Fluo-4 calcium fluorescence (FDSS); stronger effect = higher value | fluorescence ratio F(max-min)/F0 at 10 µM | 4,000 compounds, 8.7% hits | AID 624115;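 active = calcium fluorescence ratio at least three times the spread of buffer wells, meaning a non-specific response in parental cells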
Large screens that a line does not name were inactive (follow-up assays come after a bar, where shown); ! = a repeat was not active. An excerpt weighted towards active compounds, which were near 3.5% of everything screened.

C=CCN1C(=O)c2ccc(C(=O)Nc3ccccn3)cc2C1=O	none
CC1CCC(C(C)C)C(OC(=O)Cn2c(-c3ccc(Cl)cc3)[n+](C)c3ccccc32)C1 (stereo not drawn)	MrgX1 antag -9.9, RGS4 pot -8.6 | MrgX1 ant reconf 45% | HEK293 Ca flux inactive | HEK293 Ca counter inactive | HEK293 Ca cntr2 inactive
COc1ccc2cc(CN(CCc3ccccc3)Cc3nnnn3Cc3ccco3)c(=O)[nH]c2c1	none
O=C1N/C(=C/c2ccc(N3CCOCC3)o2)C(=O)N1c1ccccc1	none (no result: RGS4 pot, RGS4 block)
COc1ccc(/C=C/C(=O)NC(=S)NNC(=O)Cc2cccs2)cc1OC	none
Cc1cc(NCc2ccco2)n2ncnc2n1	MrgX1 antag -7.1 | MrgX1 ant reconf inactive | HEK293 Ca flux inactive | HEK293 Ca counter inactive | HEK293 Ca cntr2 inactive
CCOC(=O)C1=C(COC(=O)CCOc2ccc(C)cc2)NC(=O)NC1C (stereo not drawn)	none
O=C(NCc1cn2ccsc2n1)c1cccc(C(F)(F)F)c1	none
Cc1sc(NC(=O)c2ccc(F)cc2)c(CN2CCCCCC2)c1C	none
O=C(NCc1cccc(Cl)c1)c1ccc2c(c1)OCO2	none
Cc1nc2ccc(Cl)cc2c(-c2ccccc2Cl)c1CC(=O)O	none
O=C(CCC(=O)Nc1cccnc1)Nc1cccnc1	MrgX1 antag -4.8 | MrgX1 ant reconf inactive | HEK293 Ca flux inactive | HEK293 Ca counter inactive | HEK293 Ca cntr2 inactive
NS(=O)(=O)c1ccc(CNC(=O)CNC(=O)c2ccc(Br)o2)cc1	none
CC1CCN(CCCNC(=O)C2CCN(S(=O)(=O)N3CCC4(CC3)OCCO4)CC2)CC1	none
Cc1cc(SCC(=O)Nc2cccc(S(N)(=O)=O)c2)c(C)cc1Br	MrgX1 antag -9.8 | MrgX1 ant reconf inactive | HEK293 Ca flux inactive | HEK293 Ca counter inactive | HEK293 Ca cntr2 inactive
Clc1ccccc1Cn1nnc2c(NCC3CC3)ncnc21	MrgX1 antag -7.5 | MrgX1 ant reconf inactive | HEK293 Ca flux inactive | HEK293 Ca counter inactive | HEK293 Ca cntr2 inactive
CC(C)c1ccc(NC(=O)C2CC(=O)N(C(C)C)C2)cc1 (stereo not drawn)	MrgX1 antag -9 | MrgX1 ant reconf inactive | HEK293 Ca flux inactive | HEK293 Ca counter inactive | HEK293 Ca cntr2 inactive
C[C@@H]1C2CC(C/C2=N\NC(=O)c2ccncc2)C1(C)C (stereo partly drawn)	none
CNC(=S)NNC(=O)c1sc(-c2cc(C)on2)nc1C	none
COC1=CC(=O)CC(C)C12Oc1cc(OC)cc(OC)c1C2=O (stereo not drawn)	MrgX1 antag -5.91 | MrgX1 ant reconf inactive | HEK293 Ca flux inactive | HEK293 Ca counter inactive | HEK293 Ca cntr2 inactive
CC(=O)NC1C(=O)N(CCN2CCOCC2)c2ccc(Cl)cc21 (stereo not drawn)	MrgX1 antag -8.71 | MrgX1 ant reconf inactive | HEK293 Ca flux inactive | HEK293 Ca counter inactive | HEK293 Ca cntr2 inactive
O=C(NCc1cccnc1)c1ccccc1CCc1ccccc1	none
Cc1ccc(S(=O)(=O)N2CCN(C(=O)COC(=O)CCOc3ccc(C(C)(C)C)cc3)CC2)cc1	none
CCO[C@@H]1OC(C(=O)Nc2ccccc2)=C[C@H](c2ccc(Br)cc2)[C@H]1CCCO	MrgX1 antag -10 | MrgX1 ant reconf inactive | HEK293 Ca flux inactive | HEK293 Ca counter inactive | HEK293 Ca cntr2 inactive
Cc1cc2ccccc2n1CCNC(=O)C1CC1	MrgX1 antag -6 | MrgX1 ant reconf inactive | HEK293 Ca flux inactive | HEK293 Ca counter inactive | HEK293 Ca cntr2 inactive
Cc1ccccc1N(CC(=O)N1CCN(c2ccccc2)CC1)S(C)(=O)=O	MrgX1 antag -7.7 | MrgX1 ant reconf inactive | HEK293 Ca flux inactive | HEK293 Ca counter inactive | HEK293 Ca cntr2 inactive
CC1(C)CC(=O)C(C=Nc2cccnc2)=C(O)C1	MrgX1 antag -4.6 | MrgX1 ant reconf inactive | HEK293 Ca flux inactive | HEK293 Ca counter inactive | HEK293 Ca cntr2 inactive
Cc1nn(-c2ccccc2)c(N)c1Sc1cccc([N+](=O)[O-])c1	none
CCn1c(C(C)NS(=O)(=O)c2ccc(Cl)cc2)n[nH]c1=S (stereo not drawn)	MrgX1 antag -6.5 | MrgX1 ant reconf inactive | HEK293 Ca flux inactive | HEK293 Ca counter inactive | HEK293 Ca cntr2 inactive
O=C(NC1CCN(C(=O)N2CCOCC2)CC1)c1ccccc1	none
Clc1ccc2nnnc(-c3ccccc3)c2c1	MrgX1 antag -4.6 | MrgX1 ant reconf inactive | HEK293 Ca flux inactive | HEK293 Ca counter inactive | HEK293 Ca cntr2 inactive
O=C(O)CCSc1ccc2ccccc2n1	MrgX1 antag -6.7! | MrgX1 ant reconf inactive | HEK293 Ca flux inactive | HEK293 Ca counter inactive | HEK293 Ca cntr2 inactive
CN(Cc1nc(-c2ccc(Cl)cc2)no1)C(=O)CCN1C(=O)[C@H]2CC=CC[C@H]2C1=O	none
CNc1nc(C)c([N+](=O)[O-])c(Nc2ccc(OC)cc2)n1	none
Cc1nc2cc(Nc3ccncc3)ccc2s1	none
CCCc1cc(=O)oc2cc(C)cc(OCC(=O)N3CCC(C(N)=O)CC3)c12	MrgX1 antag -4.9 | MrgX1 ant reconf inactive | HEK293 Ca flux inactive | HEK293 Ca counter inactive | HEK293 Ca cntr2 inactive
Cc1cc(=O)oc2cc(OCCSCCN3CCCCC3)ccc12	none
O=C(CSC1=NS(=O)(=O)c2cc(Cl)ccc2N1)Nc1ccccc1C(F)(F)F	MrgX1 antag -10 | MrgX1 ant reconf inactive | HEK293 Ca flux inactive | HEK293 Ca counter inactive | HEK293 Ca cntr2 inactive
Cn1cccc1/C=N\NC(=O)C1COc2ccccc2O1 (stereo not drawn)	none
CC(C)Cn1c(=O)c(C(=O)NCc2ccc3c(c2)OCO3)c(O)c2ccccc21	none
O=C(Nc1ccc(F)cc1)Nc1ccc2c(c1)OCO2	MrgX1 antag -4.8 | MrgX1 ant reconf inactive | HEK293 Ca flux inactive | HEK293 Ca counter inactive | HEK293 Ca cntr2 inactive
O=C(O)c1ccccc1CSc1ncn[nH]1	MrgX1 antag -8.32 | MrgX1 ant reconf inactive | HEK293 Ca flux inactive | HEK293 Ca counter inactive | HEK293 Ca cntr2 inactive
O=c1[nH]c(NCCO)nc2c1C1(CCCCC1)Cc1ccccc1-2	none (no result: RGS4 pot, RGS4 block)
Nc1ccc(SCC(=O)Nc2cccc([N+](=O)[O-])c2)cc1	none
COc1ccc(S(=O)(=O)Nc2ccc(OCC(=O)O)cc2)c2ccccc12	none

Compound activity deposited in PubChem by Johns Hopkins Ion Channel Center.
